Experimental data taken from ChEMBL document CHEMBL3992532, “Structure-Based Design of Macrocyclic Factor XIa Inhibitors: Discovery of the Macrocyclic Amide Linker” (J Med Chem, 2017).

What was measured:
[1] = biological target: Coagulation factor XI (Homo sapiens, UniProt P03951); test: Inhibition of human coagulation factor 11a using pyroGlu-Pro-Arg-pNA as substrate after 10 to 120 mins at 37 degC by spectrophotometric method
Procedure, shortened: (§1)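 Purified human proteases, 37 °C; reaction started by adding enzyme to substrate (up to 4× Km) ± inhibitor; compound from DMSO, 1% DMSO final except where noted. […] Buffers: FXIa, chymotrypsin, tPA, plasmin, urokinase in 50 mM HEPES pH 7.4, 145 mM NaCl, 5 mM KCl, 0.1% PEG 8000; FXa, thrombin, trypsin, plasma kallikrein, aPC in 100 mM Na phosphate pH 7.4, 200 mM NaCl, 0.5% PEG 8000; FIXa in 50 mM Tris pH 7.4, 100 mM NaCl, 5 mM CaCl2, 0.5% PEG 8000, 2% DMSO.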

[2] = test system: Plasma; test: Anticoagulant activity in human plasma assessed as concentration required to produce 50% increase in activated partial thromboplastin time; type: functional
Procedure, shortened: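 Citrated (one-tenth volume 0.11 M) plasma from healthy volunteers, spun 2,000 g 10 min, kept on ice; 10 mM DMSO stock diluted in plasma, up to 7 concentrations; aPTT on automated coagulometer, duplicates as mean ratio to baseline; EC1.5x (50% prolongation) by linear interpolation, as total plasma concentration.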

[3] = biological target: T1, Coagulation factor VII (Homo sapiens, UniProt P08709); test: Inhibition of human coagulation factor 7a using H-(D)-Ile-Pro-Arg-pNA as substrate after 10 to 120 mins at 25 degC by spectrophotometric method
T1 sequence (P08709 whole entry): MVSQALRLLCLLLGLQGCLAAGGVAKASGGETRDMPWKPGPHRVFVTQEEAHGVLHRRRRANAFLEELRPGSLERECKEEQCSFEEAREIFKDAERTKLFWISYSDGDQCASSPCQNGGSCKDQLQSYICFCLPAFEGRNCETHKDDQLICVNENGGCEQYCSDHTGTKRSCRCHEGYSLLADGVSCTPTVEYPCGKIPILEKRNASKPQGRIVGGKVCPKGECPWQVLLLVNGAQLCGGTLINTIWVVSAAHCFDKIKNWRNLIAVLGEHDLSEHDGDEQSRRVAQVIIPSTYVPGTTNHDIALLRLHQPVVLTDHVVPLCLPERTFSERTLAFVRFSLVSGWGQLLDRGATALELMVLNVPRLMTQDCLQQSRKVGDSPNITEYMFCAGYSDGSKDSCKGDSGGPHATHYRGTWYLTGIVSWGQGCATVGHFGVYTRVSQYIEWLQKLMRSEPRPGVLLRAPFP

[4] = biological target: Coagulation factor IX (Homo sapiens, UniProt P00740); test: Inhibition of human coagulation factor 9a using methylsulfonyl-D-cyclohexylglycyl-Gly-Arg-AMC as substrate after 10 to 120 mins at 37 degC by spectrophotometric method; procedure, shortened: as §1
[5] = biological target: Coagulation factor X (Homo sapiens, UniProt P00742); test: Inhibition of human coagulation factor 10a using N-benzoyl-Ile-Glu-(OH,OMe)-Gly-Arg-pNA as substrate after 10 to 120 mins at 37 degC by spectrophotometric method; procedure, shortened: as §1
[6] = biological target: T2, Coagulation factor XII (Homo sapiens, UniProt P00748); test: Inhibition of human coagulation factor 12a using H-(D)-CHT-Gly-Arg-pNA as substrate after 10 to 120 mins at 25 degC by spectrophotometric method
T2 sequence (P00748 whole entry): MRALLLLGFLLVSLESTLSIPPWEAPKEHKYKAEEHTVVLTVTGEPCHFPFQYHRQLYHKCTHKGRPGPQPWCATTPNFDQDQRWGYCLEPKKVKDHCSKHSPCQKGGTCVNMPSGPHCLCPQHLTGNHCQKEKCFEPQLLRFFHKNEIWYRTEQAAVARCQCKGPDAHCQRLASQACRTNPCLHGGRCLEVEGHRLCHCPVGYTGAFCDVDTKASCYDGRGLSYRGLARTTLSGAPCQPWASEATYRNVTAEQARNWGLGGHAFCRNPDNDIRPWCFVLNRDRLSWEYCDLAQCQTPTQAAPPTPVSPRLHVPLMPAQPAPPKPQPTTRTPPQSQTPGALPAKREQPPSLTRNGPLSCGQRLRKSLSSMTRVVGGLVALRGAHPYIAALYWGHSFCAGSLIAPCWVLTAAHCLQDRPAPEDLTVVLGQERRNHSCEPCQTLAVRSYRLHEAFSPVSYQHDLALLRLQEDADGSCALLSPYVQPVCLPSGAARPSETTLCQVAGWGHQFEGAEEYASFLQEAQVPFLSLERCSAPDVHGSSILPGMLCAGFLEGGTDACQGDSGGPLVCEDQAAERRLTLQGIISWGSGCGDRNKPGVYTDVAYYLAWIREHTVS

[7] = biological target: Prothrombin (Homo sapiens, UniProt P00734); test: Inhibition of human thrombin using pyroGlu-Pro-Arg-pNA as substrate after 10 to 120 mins at 37 degC by spectrophotometric method; procedure, shortened: as §1
[8] = Inhibition of human trypsin using N-benzoyl-Ile-Glu-(OH,OMe)-Gly-Arg-pNA as substrate after 10 to 120 mins at 37 degC by spectrophotometric method; procedure, shortened: as §1
[9] = biological target: Plasma kallikrein (Homo sapiens, UniProt P03952); test: Inhibition of human plasma kallikrein using H-(D)-Pro-Phe-Arg-pNA as substrate after 10 to 120 mins at 37 degC by spectrophotometric method; procedure, shortened: as §1
[10] = biological target: Vitamin K-dependent protein C (Homo sapiens, UniProt P04070); test: Inhibition of human activated protein C using pyroGlu-Pro-Arg-pNA as substrate after 10 to 120 mins at 37 degC by spectrophotometric method; procedure, shortened: as §1
[11] = biological target: Plasminogen (Homo sapiens, UniProt P00747); test: Inhibition of human plasmin using H-(D)-Val-Leu-LyspNA as substrate after 10 to 120 mins at 37 degC by spectrophotometric method; procedure, shortened: as §1
[12] = biological target: Tissue-type plasminogen activator (Homo sapiens, UniProt P00750); test: Inhibition of human tissue plasminogen activator using methylsulfonyl-D-cyclohexylalanyl-GlyArg-pNA as substrate after 10 to 120 mins at 37 degC by spectrophotometric method; procedure, shortened: as §1
[13] = biological target: Urokinase-type plasminogen activator (Homo sapiens, UniProt P00749); test: Inhibition of human urokinase using pyro-Glu-Gly-Arg-pNA as substrate after 10 to 120 mins at 37 degC by spectrophotometric method; procedure, shortened: as §1
[14] = Inhibition of human chymotrypsin using MeO-SucArg-Pro-Tyr-pNA as substrate after 10 to 120 mins at 37 degC by spectrophotometric method; procedure, shortened: as §1
[15] = Half life in human liver microsomes; type: ADME, microsome
[16] = Half life in Beagle dog at 0.2 mg/kg, iv administered as 10 mins infusion or 0.23 mg/kg, po via gavage administered as cassette dose by LC-MS/MS method; type: ADME, organism-based, Canis lupus familiaris; conditions: in vivo
Procedure, shortened: (§2)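 Dog PK vehicles as footnoted: iv in 70% PEG 400/20% water/10% ethanol; po either 70% PEG 400/20% TPGS/10% ethanol or the same PEG 400/water/ethanol vehicle used for iv.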

[17] = Volume of distribution at steady state in Beagle dog at 0.2 mg/kg, iv administered as 10 mins infusion or 0.23 mg/kg, po via gavage administered as cassette dose by LC-MS/MS method; type: ADME, organism-based, Canis lupus familiaris; conditions: in vivo, read-out: Vdss; procedure, shortened: as §2
[18] = test system: Canis familiaris; test: Oral bioavailability in Beagle dog at 0.23 mg/kg administered via gavage as cassette dose by LC-MS/MS method; type: ADME, organism-based, Canis lupus familiaris; conditions: in vivo; procedure, shortened: as §2
[19] = test system: Canis familiaris; test: AUC in Beagle dog at 0.23 mg/kg, po administered via gavage as cassette dose by LC-MS/MS method; type: ADME, organism-based, Canis lupus familiaris; conditions: in vivo; procedure, shortened: as §2
[20] = Half life in dog liver microsomes; type: ADME, Canis lupus familiaris, microsome
[21] = Protein binding in dog plasma; type: ADME, cell-free, Canis lupus familiaris; conditions: read-out: PPB (converted)
[22] = Half life in Beagle dog at 0.21 mg/kg, iv administered as 10 mins infusion or 0.42 mg/kg, po via gavage administered as cassette dose by LC-MS/MS method; type: ADME, organism-based, Canis lupus familiaris; conditions: in vivo; procedure, shortened: as §2
[23] = Volume of distribution at steady state in Beagle dog at 0.21 mg/kg, iv administered as 10 mins infusion or 0.42 mg/kg, po via gavage administered as cassette dose by LC-MS/MS method; type: ADME, organism-based, Canis lupus familiaris; conditions: in vivo, read-out: Vdss; procedure, shortened: as §2
[24] = test system: Canis familiaris; test: Oral bioavailability in Beagle dog at 0.42 mg/kg administered via gavage as cassette dose by LC-MS/MS method; type: ADME, organism-based, Canis lupus familiaris; conditions: in vivo; procedure, shortened: as §2
[25] = test system: Canis familiaris; test: AUC in Beagle dog at 0.42 mg/kg, po administered via gavage as cassette dose by LC-MS/MS method; type: ADME, organism-based, Canis lupus familiaris; conditions: in vivo; procedure, shortened: as §2

Coagulation factor XI, sequence (P03951 19-387 limits assumed): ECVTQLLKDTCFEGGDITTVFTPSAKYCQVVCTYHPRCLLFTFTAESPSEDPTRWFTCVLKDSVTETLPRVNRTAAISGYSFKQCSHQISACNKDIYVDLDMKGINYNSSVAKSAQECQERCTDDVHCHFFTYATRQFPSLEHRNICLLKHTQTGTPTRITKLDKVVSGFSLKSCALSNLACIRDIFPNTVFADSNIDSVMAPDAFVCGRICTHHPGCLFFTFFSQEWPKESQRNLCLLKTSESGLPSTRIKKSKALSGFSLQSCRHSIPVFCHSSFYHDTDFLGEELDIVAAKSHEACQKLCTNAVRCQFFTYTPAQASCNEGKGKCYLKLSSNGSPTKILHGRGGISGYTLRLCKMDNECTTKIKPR
Coagulation factor XI, sequence (P03951 388-625 limits assumed): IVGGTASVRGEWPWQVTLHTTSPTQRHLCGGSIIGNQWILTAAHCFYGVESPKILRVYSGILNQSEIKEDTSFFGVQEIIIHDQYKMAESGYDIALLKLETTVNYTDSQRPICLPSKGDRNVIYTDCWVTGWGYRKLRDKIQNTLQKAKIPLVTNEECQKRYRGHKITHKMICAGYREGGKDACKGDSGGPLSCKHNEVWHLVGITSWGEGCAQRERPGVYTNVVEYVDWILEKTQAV
Tissue-type plasminogen activator, sequence (P00750 whole entry): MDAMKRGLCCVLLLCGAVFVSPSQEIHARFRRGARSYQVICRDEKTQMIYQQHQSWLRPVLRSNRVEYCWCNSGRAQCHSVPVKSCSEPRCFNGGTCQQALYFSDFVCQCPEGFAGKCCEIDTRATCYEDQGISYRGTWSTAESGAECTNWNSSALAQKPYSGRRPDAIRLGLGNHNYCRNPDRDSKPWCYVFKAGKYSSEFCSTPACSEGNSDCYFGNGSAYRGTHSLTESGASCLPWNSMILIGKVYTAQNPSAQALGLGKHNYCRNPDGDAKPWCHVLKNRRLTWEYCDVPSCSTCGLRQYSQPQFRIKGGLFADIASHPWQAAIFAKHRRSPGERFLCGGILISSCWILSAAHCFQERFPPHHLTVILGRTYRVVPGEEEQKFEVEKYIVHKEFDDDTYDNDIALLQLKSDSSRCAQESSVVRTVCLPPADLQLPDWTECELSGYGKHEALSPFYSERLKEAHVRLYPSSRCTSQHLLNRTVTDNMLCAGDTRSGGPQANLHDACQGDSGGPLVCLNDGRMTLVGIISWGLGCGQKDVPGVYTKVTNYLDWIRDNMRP
Vitamin K-dependent protein C, sequence (P04070 43-197 limits assumed): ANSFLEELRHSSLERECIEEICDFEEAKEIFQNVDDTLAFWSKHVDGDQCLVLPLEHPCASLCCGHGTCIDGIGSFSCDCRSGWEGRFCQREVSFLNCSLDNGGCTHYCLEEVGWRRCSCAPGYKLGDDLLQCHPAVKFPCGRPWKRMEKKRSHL
Vitamin K-dependent protein C, sequence (P04070 212-461 limits assumed): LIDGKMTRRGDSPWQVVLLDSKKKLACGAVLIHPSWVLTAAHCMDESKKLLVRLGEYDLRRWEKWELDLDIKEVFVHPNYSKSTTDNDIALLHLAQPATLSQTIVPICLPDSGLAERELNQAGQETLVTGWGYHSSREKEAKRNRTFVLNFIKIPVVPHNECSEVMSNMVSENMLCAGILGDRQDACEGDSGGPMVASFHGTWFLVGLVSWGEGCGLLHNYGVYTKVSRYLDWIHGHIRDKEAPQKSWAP
Plasminogen, sequence (P00747 97-580 limits assumed): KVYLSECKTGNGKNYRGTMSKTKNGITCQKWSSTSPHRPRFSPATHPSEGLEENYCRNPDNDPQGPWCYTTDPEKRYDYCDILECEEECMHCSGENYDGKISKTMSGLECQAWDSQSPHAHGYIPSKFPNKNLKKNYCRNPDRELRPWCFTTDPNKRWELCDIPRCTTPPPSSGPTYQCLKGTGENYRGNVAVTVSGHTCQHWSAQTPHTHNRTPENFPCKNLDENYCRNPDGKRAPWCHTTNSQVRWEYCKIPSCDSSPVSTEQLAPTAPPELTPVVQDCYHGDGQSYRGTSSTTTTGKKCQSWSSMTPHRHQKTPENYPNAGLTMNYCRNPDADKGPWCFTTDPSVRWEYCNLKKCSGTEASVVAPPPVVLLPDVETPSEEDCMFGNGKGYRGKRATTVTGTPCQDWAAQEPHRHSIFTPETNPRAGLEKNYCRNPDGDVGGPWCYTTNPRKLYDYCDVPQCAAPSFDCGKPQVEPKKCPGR
Plasminogen, sequence (P00747 581-810 limits assumed): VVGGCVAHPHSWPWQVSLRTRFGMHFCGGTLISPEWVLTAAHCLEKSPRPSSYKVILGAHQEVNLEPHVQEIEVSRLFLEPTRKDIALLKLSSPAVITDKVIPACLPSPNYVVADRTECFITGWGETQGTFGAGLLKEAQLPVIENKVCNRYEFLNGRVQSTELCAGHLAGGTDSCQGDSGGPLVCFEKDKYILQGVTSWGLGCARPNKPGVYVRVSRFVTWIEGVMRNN
Plasma kallikrein, sequence (P03952 20-390 limits assumed): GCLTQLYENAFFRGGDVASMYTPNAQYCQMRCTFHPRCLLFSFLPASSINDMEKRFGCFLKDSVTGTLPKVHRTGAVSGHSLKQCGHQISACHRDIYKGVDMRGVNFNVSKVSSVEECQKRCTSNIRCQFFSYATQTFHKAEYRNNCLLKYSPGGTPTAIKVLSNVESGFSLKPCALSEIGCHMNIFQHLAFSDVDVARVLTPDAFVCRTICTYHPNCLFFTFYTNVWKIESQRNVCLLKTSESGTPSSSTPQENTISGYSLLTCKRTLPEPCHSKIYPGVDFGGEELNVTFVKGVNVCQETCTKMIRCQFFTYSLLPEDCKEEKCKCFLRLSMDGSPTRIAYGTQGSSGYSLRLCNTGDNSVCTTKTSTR
Plasma kallikrein, sequence (P03952 391-638 limits assumed): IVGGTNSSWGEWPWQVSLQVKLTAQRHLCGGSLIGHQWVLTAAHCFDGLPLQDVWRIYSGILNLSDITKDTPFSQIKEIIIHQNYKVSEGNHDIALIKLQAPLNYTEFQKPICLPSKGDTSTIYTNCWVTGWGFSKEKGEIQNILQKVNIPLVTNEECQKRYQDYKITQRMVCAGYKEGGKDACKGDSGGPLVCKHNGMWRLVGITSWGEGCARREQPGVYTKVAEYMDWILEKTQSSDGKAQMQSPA
Coagulation factor IX, sequence (P00740 47-191 limits assumed): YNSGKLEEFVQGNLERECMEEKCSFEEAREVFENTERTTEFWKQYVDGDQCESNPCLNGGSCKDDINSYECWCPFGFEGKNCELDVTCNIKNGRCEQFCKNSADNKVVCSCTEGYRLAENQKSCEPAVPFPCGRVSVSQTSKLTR
Coagulation factor IX, sequence (P00740 227-461 limits assumed): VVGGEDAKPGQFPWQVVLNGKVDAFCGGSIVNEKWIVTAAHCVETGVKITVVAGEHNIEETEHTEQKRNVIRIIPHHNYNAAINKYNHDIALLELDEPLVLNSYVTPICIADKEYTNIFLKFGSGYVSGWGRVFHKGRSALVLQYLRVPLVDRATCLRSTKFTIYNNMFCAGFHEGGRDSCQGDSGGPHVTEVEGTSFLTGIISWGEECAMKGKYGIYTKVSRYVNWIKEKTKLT
Coagulation factor X, sequence (P00742 41-179 limits assumed): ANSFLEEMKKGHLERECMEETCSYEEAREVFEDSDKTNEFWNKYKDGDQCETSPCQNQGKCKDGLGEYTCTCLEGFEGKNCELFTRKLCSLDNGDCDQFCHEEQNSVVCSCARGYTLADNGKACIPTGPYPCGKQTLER
Coagulation factor X, sequence (P00742 235-488 limits assumed): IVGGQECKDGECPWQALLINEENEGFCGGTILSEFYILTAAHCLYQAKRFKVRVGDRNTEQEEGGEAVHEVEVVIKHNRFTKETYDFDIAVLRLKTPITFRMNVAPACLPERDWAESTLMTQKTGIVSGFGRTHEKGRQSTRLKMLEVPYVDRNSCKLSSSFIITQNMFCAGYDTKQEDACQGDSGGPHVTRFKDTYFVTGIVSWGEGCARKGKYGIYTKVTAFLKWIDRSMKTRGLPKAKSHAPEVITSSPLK

COC(=O)Nc1ccc(-c2nc([C@H](Cc3ccccc3)NC(=O)/C=C/c3cc(Cl)ccc3-n3cnnn3)[nH]c2Cl)cc1
Ki [1]: 0.0058 µM
EC1.5 [2]: 5.3 µM
Ki [3]: > 13.4 µM
Ki [4]: > 27.1 µM
Ki [5]: > 13.3 µM
Ki [6]: > 3.05 µM
Ki [7]: > 11.5 µM
Ki [8]: > 10 µM
Ki [9]: 0.519 µM
Ki [10]: > 21.5 µM
Ki [11]: > 15.2 µM
Ki [12]: > 6.15 µM
Ki [13]: > 15.1 µM
Ki [14]: > 4.53 µM

COC(=O)Nc1ccc2c(c1)NC(=O)CCCC[C@H](NC(=O)/C=C/c1cc(Cl)ccc1-n1cnnn1)c1nc-2c[nH]1
Ki [1]: 0.001 µM
EC1.5 [2]: 0.3 µM
half-life [15]: 1.5 h
Ki [3]: 3.19 µM
Ki [4]: > 27.1 µM
Ki [5]: > 13.3 µM
Ki [6]: > 3.05 µM
Ki [7]: > 11.5 µM
Ki [8]: 8.39 µM
Ki [9]: 0.07 µM
Ki [10]: > 21.5 µM
Ki [11]: > 15.2 µM
Ki [12]: > 6.15 µM
Ki [13]: > 15.1 µM
Ki [14]: 3.94 µM
half-life [16]: 1 h
Vd [17]: 0.8 L/kg
F [18]: 6%
AUC [19]: 0.021 µM·h
half-life [20]: > 2 h
fraction unbound [21]: 0.098

COC(=O)Nc1ccc2c(c1)CCCCCC[C@H](NC(=O)/C=C/c1cc(Cl)ccc1-n1cnnn1)c1nc-2c[nH]1
Ki [1]: 0.087 µM
EC1.5 [2]: >40 µM
half-life [22]: 3.2 h
Vd [23]: 0.7 L/kg
F [24]: 12%
AUC [25]: 0.458 µM·h
half-life [20]: > 2 h
